ChEMBL document CHEMBL4145669 (J Med Chem, 2018)
Square brackets hold non-standard residues; d marks the D form. Peptide text beside a SMILES is read from it. hPhe = N[C@@H](CCc1ccccc1)C(=O)O; Nle = CCCC[C@H](N)C(=O)O; Dap = NC[C@H](N)C(=O)O

Tests used:
Mus musculus = organism: Mus musculus; assay: Selectivity index, ratio of pA2 for antagonist activity at mouse MC3R expressed in HEK293 cells to pA2 for antagonist activity at mouse MC4R expressed in HEK293 cells; format: cell-based
[1] = target: Melanocortin receptor 5 (Mus musculus) (UniProt P41149); assay: Inverse agonist activity at mouse MC5R expressed in HEK293 cells at 100 uM incubated for 2 hrs by AlphaScreen cAMP assay; format: functional, cell-based
Method in brief: (§1)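 In the mouse MC5R HEK293 stable line, cells in IBMX-containing stimulation buffer with anti-cAMP acceptor beads were exposed to compound at up to 100 μM for 2 h at room temperature in the dark. Donor beads/biotinylated cAMP were then added for 2 h before AlphaScreen reading. Signal was normalized to basal response to give a percent difference from basal. Duplicate wells, ≥3 independent experiments.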

Melanocortin receptor 3 = Melanocortin receptor 3 (Mus musculus, UniProt P33033); assay: Antagonist activity at mouse MC3R expressed in HEK293 cells assessed as reduction in NDP-MSH-induced response incubated for 2 hrs by AlphaScreen cAMP assay based Schild analysis; format: functional, cell-based; details: read-out: pA2 (converted)
Melanocortin receptor 5 = Melanocortin receptor 5 (Mus musculus, UniProt P41149); assay: Inverse agonist activity at mouse MC5R expressed in HEK293 cells incubated for 2 hrs by AlphaScreen cAMP assay; format: functional, cell-based; method in brief: as §1
[2] = target: Melanocortin receptor 3 (Mus musculus) (UniProt P33033); assay: Agonist activity at mouse MC3R expressed in HEK293 cells at 100 uM incubated for 2 hrs by AlphaScreen cAMP assay relative to untreated control; format: functional, cell-based
[3] = target: Melanocortin receptor 4 (Mus musculus) (UniProt P56450); assay: Agonist activity at mouse MC4R expressed in HEK293 cells at 100 uM incubated for 2 hrs by AlphaScreen cAMP assay relative to untreated control; format: functional, cell-based
Melanocortin receptor 4 = Melanocortin receptor 4 (Mus musculus, UniProt P56450); assay: Antagonist activity at mouse MC4R expressed in HEK293 cells assessed as reduction in NDP-MSH-induced response incubated for 2 hrs by AlphaScreen cAMP assay based Schild analysis; format: functional, cell-based; details: read-out: pA2 (converted)
[4] = target: Melanocyte-stimulating hormone receptor (Mus musculus, UniProt Q01727); assay: Agonist activity at mouse MC1R expressed in HEK293 cells incubated for 2 hrs by AlphaScreen cAMP assay; format: functional, cell-based
Method in brief: (§2)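 HEK293 cells stably expressing mouse MC1R, about 90% confluent, were detached with Versene and suspended at 10,000 cells/μL in stimulation buffer (HBSS, 0.5 mM IBMX, 5 mM HEPES, 0.1% BSA, pH 7.4) with anti-cAMP acceptor beads. Compound was added for 2 h at room temperature in the dark, then donor beads/biotinylated cAMP in lysis buffer for 2 h, followed by AlphaScreen read. Doses went up to 100 μM in duplicate wells, ≥3 experiments. EC50 came from nonlinear regression, with efficacy as a percent of NDP-MSH.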

[5] = target: Melanocyte-stimulating hormone receptor (Mus musculus) (UniProt Q01727); assay: Agonist activity at mouse MC1R expressed in HEK293 cells at 100 uM incubated for 2 hrs by AlphaScreen cAMP assay relative to NDP-MSH; format: functional, cell-based; method in brief: as §2
[6] = target: Melanocyte-stimulating hormone receptor (Mus musculus) (UniProt Q01727); assay: Agonist activity at mouse MC1R expressed in HEK293 cells incubated for 2 hrs by AlphaScreen cAMP assay relative to NDP-MSH; format: functional, cell-based; method in brief: as §2

Melanocortin receptor 5, sequence (P41149 whole entry): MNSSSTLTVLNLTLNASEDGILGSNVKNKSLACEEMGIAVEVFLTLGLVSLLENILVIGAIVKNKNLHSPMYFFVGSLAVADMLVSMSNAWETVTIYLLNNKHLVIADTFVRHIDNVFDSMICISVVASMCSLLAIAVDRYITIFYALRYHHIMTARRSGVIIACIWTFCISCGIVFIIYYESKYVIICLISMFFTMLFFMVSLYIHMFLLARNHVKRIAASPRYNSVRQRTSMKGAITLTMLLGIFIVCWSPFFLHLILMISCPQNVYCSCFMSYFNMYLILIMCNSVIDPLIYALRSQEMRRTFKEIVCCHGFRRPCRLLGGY
Melanocortin receptor 5 (Mus musculus), sequence (P41149 whole entry): as above
Melanocortin receptor 4 (Mus musculus), sequence (P56450 whole entry): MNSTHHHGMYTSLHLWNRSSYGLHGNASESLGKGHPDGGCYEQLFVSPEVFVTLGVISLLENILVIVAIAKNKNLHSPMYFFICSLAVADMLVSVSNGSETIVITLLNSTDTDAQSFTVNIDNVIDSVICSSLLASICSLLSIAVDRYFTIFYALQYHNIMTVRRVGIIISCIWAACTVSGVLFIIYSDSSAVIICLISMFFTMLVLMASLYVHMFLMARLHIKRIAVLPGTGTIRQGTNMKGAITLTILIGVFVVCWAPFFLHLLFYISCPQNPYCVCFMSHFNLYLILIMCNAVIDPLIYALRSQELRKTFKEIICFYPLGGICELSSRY
Melanocortin receptor 4, sequence (P56450 whole entry): as above
Melanocyte-stimulating hormone receptor, sequence (Q01727 whole entry): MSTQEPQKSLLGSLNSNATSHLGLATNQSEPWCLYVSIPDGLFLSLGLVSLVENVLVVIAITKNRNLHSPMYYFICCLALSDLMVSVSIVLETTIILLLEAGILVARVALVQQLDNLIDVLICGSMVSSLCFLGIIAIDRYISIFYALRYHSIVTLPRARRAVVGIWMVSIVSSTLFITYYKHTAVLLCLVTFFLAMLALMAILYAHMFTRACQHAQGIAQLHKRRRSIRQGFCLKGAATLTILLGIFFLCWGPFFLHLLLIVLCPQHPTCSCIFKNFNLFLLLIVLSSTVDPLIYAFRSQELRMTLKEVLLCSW
Melanocyte-stimulating hormone receptor (Mus musculus), sequence (Q01727 whole entry, looked up): as the sequence (Q01727 whole entry) above
Melanocortin receptor 3 (Mus musculus), sequence (P33033 whole entry): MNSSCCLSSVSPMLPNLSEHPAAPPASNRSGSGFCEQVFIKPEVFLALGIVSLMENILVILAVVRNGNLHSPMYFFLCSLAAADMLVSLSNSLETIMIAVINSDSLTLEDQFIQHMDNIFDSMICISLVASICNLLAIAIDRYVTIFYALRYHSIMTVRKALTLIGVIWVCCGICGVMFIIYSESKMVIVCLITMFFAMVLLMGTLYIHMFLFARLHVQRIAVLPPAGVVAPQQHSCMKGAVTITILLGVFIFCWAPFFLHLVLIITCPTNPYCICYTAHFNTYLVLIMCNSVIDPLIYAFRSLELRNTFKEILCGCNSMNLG
Melanocortin receptor 3, sequence (P33033 whole entry): as above

SMILES: CCCC[C@@H]1NC(=O)[C@H](C)NC(=O)[C@H](CN)NC(=O)[C@H](Cc2ccccc2)NC(=O)[C@H](Cc2ccccc2)NC(=O)[C@H](CCCNC(=N)N)NC(=O)[C@@H]2CCCN2C(=O)[C@H]2CCCN2C1=O
- Ratio (Mus musculus): 79
- Activity [1]: < 20%
- Kb (Melanocortin receptor 3): 79.4 nM
- EC50 (Melanocortin receptor 5): > 100 µM
- Activity [2]: < 20%
- Activity [3]: < 20%
- Kb (Melanocortin receptor 4): 1 nM
- EC50 [4]: 190 nM

SMILES: CCCC[C@@H]1NC(=O)[C@H](C)NC(=O)[C@H](CN)NC(=O)[C@H](CCc2ccccc2)NC(=O)[C@H](Cc2ccccc2)NC(=O)[C@H](CCCNC(=N)N)NC(=O)[C@@H]2CCCN2C(=O)[C@H]2CCCN2C1=O (cyclo(RF[hPhe][Dap]A[Nle][dP]P))
- Ratio (Mus musculus): 250
- Activity [5]: < 20%
- Activity [1]: < 20%
- Kb (Melanocortin receptor 3): 200 nM
- EC50 (Melanocortin receptor 5): > 100 µM
- Activity [2]: < 20%
- Activity [3]: < 20%
- Kb (Melanocortin receptor 4): 0.794 nM
- EC50 [4]: > 100000 nM

SMILES: CCCC[C@@H]1NC(=O)[C@H](CO)NC(=O)[C@H](CCCNC(=N)N)NC(=O)[C@H](Cc2ccccc2)NC(=O)[C@H](Cc2ccccc2)NC(=O)[C@H](CCCNC(=N)N)NC(=O)[C@@H]2CCCN2C(=O)[C@H]2CCCN2C1=O (cyclo(RFFRS[Nle][dP]P))
- Ratio (Mus musculus): 320
- Activity [5]: < 20%
- Activity [1]: < 20%
- Kb (Melanocortin receptor 3): 79.4 nM
- EC50 (Melanocortin receptor 5): > 100 µM
- Activity [2]: < 20%
- Activity [3]: < 20%
- Kb (Melanocortin receptor 4): 0.251 nM
- EC50 [4]: > 100000 nM

SMILES: CCCC[C@@H]1NC(=O)[C@H](C)NC(=O)[C@H](CCCNC(=N)N)NC(=O)[C@H](CCc2ccccc2)NC(=O)[C@H](Cc2ccccc2)NC(=O)[C@H](CCCNC(=N)N)NC(=O)[C@@H]2CCCN2C(=O)[C@H]2CCCN2C1=O (cyclo(RF[hPhe]RA[Nle][dP]P))
- Ratio (Mus musculus): 19
- Activity [5]: < 20%
- Activity [1]: < 20%
- Kb (Melanocortin receptor 3): 31.6 nM
- EC50 (Melanocortin receptor 5): > 100 µM
- Activity [2]: < 20%
- Activity [3]: < 20%
- Kb (Melanocortin receptor 4): 1.58 nM
- EC50 [4]: > 100000 nM

SMILES: CCCC[C@@H]1NC(=O)[C@H](CO)NC(=O)[C@H](CC(N)=O)NC(=O)[C@H](Cc2ccccc2)NC(=O)[C@H](Cc2ccccc2)NC(=O)[C@H](CCCNC(=N)N)NC(=O)[C@@H]2CCCN2C(=O)[C@H]2CCCN2C1=O (cyclo(RFFNS[Nle][dP]P))
- Ratio (Mus musculus): 79
- Activity [1]: -35%
- Kb (Melanocortin receptor 3): 251 nM
- Activity [6]: 75%
- Activity [2]: < 20%
- Activity [3]: < 20%
- Kb (Melanocortin receptor 4): 3.16 nM
- EC50 [4]: 2600 nM

SMILES: C[C@@H]1NC(=O)[C@H](CCCNC(=N)N)NC(=O)[C@H](CCc2ccccc2)NC(=O)[C@H](Cc2ccccc2)NC(=O)[C@H](CCCNC(=N)N)NC(=O)[C@@H]2CCCN2C(=O)[C@H]2CCCN2C(=O)[C@H](Cc2ccccc2)NC1=O (cyclo(RF[hPhe]RAF[dP]P))
- Ratio (Mus musculus): 8
- Activity [5]: 25%
- Activity [1]: < 20%
- Kb (Melanocortin receptor 3): 10 nM
- EC50 (Melanocortin receptor 5): > 100 µM
- Activity [2]: < 20%
- Activity [3]: < 20%
- Kb (Melanocortin receptor 4): 1.26 nM

SMILES: CCCC[C@@H]1NC(=O)[C@H](CO)NC(=O)[C@H](CN)NC(=O)[C@H](Cc2ccccc2)NC(=O)[C@H](Cc2ccccc2)NC(=O)[C@H](CCCNC(=N)N)NC(=O)[C@@H]2CCCN2C(=O)[C@H]2CCCN2C1=O (cyclo(RFF[Dap]S[Nle][dP]P))
- Ratio (Mus musculus): 430
- Activity [5]: < 20%
- Activity [1]: < 20%
- Kb (Melanocortin receptor 3): 316 nM
- EC50 (Melanocortin receptor 5): > 100 µM
- Activity [2]: < 20%
- Activity [3]: < 20%
- Kb (Melanocortin receptor 4): 0.794 nM
- EC50 [4]: > 100000 nM

SMILES: N=C(N)NCCC[C@@H]1NC(=O)[C@@H]2CCCN2C(=O)[C@H]2CCCN2C(=O)[C@H](Cc2ccccc2)NC(=O)[C@H](CO)NC(=O)[C@H](CN)NC(=O)[C@H](CCc2ccccc2)NC(=O)[C@H](Cc2ccccc2)NC1=O
- Ratio (Mus musculus): 120
- Activity [5]: 40%
- Activity [1]: < 20%
- Kb (Melanocortin receptor 3): 63.1 nM
- EC50 (Melanocortin receptor 5): > 100 µM
- Activity [2]: < 20%
- Activity [3]: < 20%
- Kb (Melanocortin receptor 4): 0.631 nM

SMILES: CCCC[C@@H]1NC(=O)[C@H](CO)NC(=O)[C@H](CCCNC(=N)N)NC(=O)[C@H](CCc2ccccc2)NC(=O)[C@H](Cc2ccccc2)NC(=O)[C@H](CCCNC(=N)N)NC(=O)[C@@H]2CCCN2C(=O)[C@H]2CCCN2C1=O (cyclo(RF[hPhe]RS[Nle][dP]P))
- Ratio (Mus musculus): 37
- Activity [1]: < 20%
- Kb (Melanocortin receptor 3): 12.6 nM
- EC50 (Melanocortin receptor 5): > 100 µM
- Activity [2]: < 20%
- Activity [3]: < 20%
- Kb (Melanocortin receptor 4): 0.316 nM
- EC50 [4]: 400 nM
